Measurements as given in ChEMBL document CHEMBL1123263, “Alkylglycidic acids: potential new hypoglycemic agents” (J Med Chem, 1986).
Calls of active or inactive are those of the source. No cut-off for these calls is given here.

How the values were obtained:
Rattus norvegicus [1] = species on record: Rattus norvegicus; assay: In vitro inhibition of palmitate oxidation; format: functional
Summary of the method: (§1)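 In vitro assay in rat hemidiaphragm muscle, using [1-¹⁴C]palmitic acid as the labeled substrate. Read-out was inhibition of oxidation of the labeled palmitate.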

Rattus norvegicus [2] = assay: Minimum effective concentration by rat glucose tolerance test (po); format: functional; conditions: read-out: MED
Rattus norvegicus [3] = species on record: Rattus norvegicus; assay: Compound was tested in vitro for inhibition of palmitate oxidation; format: functional; conditions: for minimal effective concentration: Rattus norvegicus, read-out: MEC; summary of the method: as §1
Rattus norvegicus [4] = assay: Maximum lowering of blood glucose when 100 mg/kg of the drug administered orally was reported by rat glucose tolerance test; format: functional; conditions: route oral
Rattus norvegicus [5] = species on record: Rattus norvegicus; assay: In vitro inhibition of palmitate oxidation; Inactive; format: functional; summary of the method: as §1
Rattus norvegicus [6] = species on record: Rattus norvegicus; assay: Compound was tested in vitro for inhibition of palmitate oxidation; Inactive; format: functional; summary of the method: as §1
Rattus norvegicus [7] = assay: Maximum lowering of blood glucose when 100 mg/kg of the drug administered orally was reported by rat glucose tolerance test; Inactive; format: functional, organism-based; parameters: dose 100 mg/kg
Rattus norvegicus [8] = assay: Minimum effective concentration by rat glucose tolerance test (po); Inactive; format: functional, organism-based
Rattus norvegicus [9] = assay: Maximum lowering of blood glucose when 25 mg/kg of the drug administered orally was reported by rat glucose tolerance test; format: functional; conditions: route oral
Rattus norvegicus [10] = assay: Maximum lowering of blood glucose when 60 mg/kg of the drug administered orally was reported by rat glucose tolerance test; format: functional; conditions: route oral
Rattus norvegicus [11] = assay: Maximum lowering of blood glucose when 50 mg/kg of the drug administered orally was reported by rat glucose tolerance test; format: functional; conditions: route oral
Rattus norvegicus [12] = assay: Maximum lowering of blood glucose when 75 mg/kg of the drug administered orally was reported by rat glucose tolerance test; format: functional; conditions: route oral

Row | Structure (SMILES) | IC50 (Rattus norvegicus [1]; Rattus norvegicus) | IC50 (Rattus norvegicus [5]) | minimal effective dose (Rattus norvegicus [2]) | minimal effective concentration (Rattus norvegicus [3]) | Max lowering (Rattus norvegicus [4]) | MEC (Rattus norvegicus [6]) | further results
1 | CCCCCCCCCCCCCCCCCCCCCCC1(C(=O)OC)CO1 (configuration not stated) | – | Not Active | 10 mg/kg | – | 17% | inactive | –
2 | CCCCCCCCCCCCCCCCCCC1(C(=O)OC)CO1 (configuration not stated) | – | – | 10 mg/kg | – | 25% | inactive | –
3 | CCCCCCC1(C(=O)OC)CO1 (configuration not stated) | 102 µM | – | 10 mg/kg | 20 µM | 30% | – | –
4 | COC(=O)C1(CCCCCCCCCCc2ccccc2)CO1 (configuration not stated) | – | – | 10 mg/kg | – | – | – | Max lowering (Rattus norvegicus [9]): 36%
5 | CCCCCCCCCCCCCCCCC1(C(=O)OC)CO1 (configuration not stated) | 100 µM | – | 25 mg/kg | 10 µM | 16% | – | –
6 | CCCCCCCCCCCCCCC1(C(=O)[O-])CO1.[Na+] (configuration not stated) | – | – | 2.5 mg/kg | – | – | – | Max lowering (Rattus norvegicus [10]): 38%; IC50 (Rattus norvegicus [1]): 1 µM; MEC (Rattus norvegicus [3]): 0.2 µM
7 | CCCCCCCCCCCCCCC1(CCC(=O)OC)CO1 (configuration not stated) | – | Not Active | – | – | – | inactive | Max lowering (Rattus norvegicus [7]): inactive; MED (Rattus norvegicus [8]): inactive
8 | CCCCCCCCCCCCCCC1(C(=O)OC)CO1 (configuration not stated) [METHYL PALMOXIRATE] | 2 µM | – | 4 mg/kg | 0.1 µM | – | – | Max lowering (Rattus norvegicus [12]): 45%
9 | CCCCCCCCCCCCCCC1(C(=O)O)CO1 (configuration not stated) [PALMOXIRATE] | – | – | 5 mg/kg | 0.1 µM | 53% | – | –
10 | CCCCCCCCCCCCCCC1(C(=O)NCCO)CO1 (configuration not stated) | – | Not Active | 100 mg/kg | – | 33% | inactive | –
11 | CCCCCCCCCCCCCCC1(C(=O)N(C)C)CO1 (configuration not stated) | – | Not Active | 25 mg/kg | – | 19% | inactive | –

Continued, in another order:

Row | IC50 (Rattus norvegicus [1]; Rattus norvegicus) | IC50 (Rattus norvegicus [5]) | Structure (SMILES) | minimal effective dose (Rattus norvegicus [2]) | minimal effective concentration (Rattus norvegicus [3]) | Max lowering (Rattus norvegicus [4]) | MEC (Rattus norvegicus [6]) | further results
12 | 15 µM | – | CCCCCCCCCCCCC1(C(=O)OC)CO1 (configuration not stated) | 5 mg/kg | 1 µM | 32% | – | –
13 | – | Not Active | CCCCCCCCCCCCCCC1(CC(C(=O)OC)C(=O)OC)CO1 (configuration not stated) | – | – | – | inactive | Max lowering (Rattus norvegicus [7]): inactive; MED (Rattus norvegicus [8]): inactive
14 | – | Not Active | COC(=O)C1(C)CO1 (configuration not stated) | – | – | – | inactive | Max lowering (Rattus norvegicus [7]): inactive; MED (Rattus norvegicus [8]): inactive
15 | 13 µM | – | CCCCCCCCCCCCCC1(C(=O)OC)CO1 (configuration not stated) | 5 mg/kg | 1 µM | 37% | – | –
16 | – | Not Active | CCCCCCCCCCCCCCC1(C(=O)OC)OC1(C)C (configuration not stated) | – | – | – | inactive | Max lowering (Rattus norvegicus [7]): inactive; MED (Rattus norvegicus [8]): inactive
17 | – | Not Active | CCCCCCCCCCCCCCC1(CO)CO1 (configuration not stated) | – | – | – | inactive | Max lowering (Rattus norvegicus [7]): inactive; MED (Rattus norvegicus [8]): inactive
18 | 47 µM | – | CCCCCCCCCCCCCCC1(C(=O)OCCCC)CO1 (configuration not stated) | 1.5 mg/kg | 10 µM | 40% | – | –
19 | 5 µM | – | CCCCCCCCCCC1(C(=O)OC)CO1 (configuration not stated) | 10 mg/kg | 0.5 µM | – | – | Max lowering (Rattus norvegicus [11]): 32%
20 | 16 µM | – | CCCCCCCCCCCCCCC1(C(=O)OCC(O)CO)CO1 (configuration not stated) | 5 mg/kg | 10 µM | – | – | Max lowering (Rattus norvegicus [9]): 31%
21 | 7 µM | – | CCCCCCCCCCCC1(C(=O)OC)CO1 (configuration not stated) | 10 mg/kg | 2.5 µM | 38% | – | –
22 | – | Not Active | CCCCCCCCCCCCCCC1(C(=O)OC)OC1C (configuration not stated) | – | – | – | inactive | Max lowering (Rattus norvegicus [7]): inactive; MED (Rattus norvegicus [8]): inactive
23 | – | Not Active | CCCCCCCCCCC1(C(=O)OCC)OC1(C)C (configuration not stated) | – | – | – | inactive | Max lowering (Rattus norvegicus [7]): inactive; MED (Rattus norvegicus [8]): inactive
24 | – | Not Active | CCCCCCCCCCCCCCC1(C(N)=O)CO1 (configuration not stated) | 10 mg/kg | – | 44% | inactive | –
